Source: ChEMBL document CHEMBL1157708, “Design, synthesis and primary activity assay of bi- or tri-peptide analogues with the scaffold l-arginine as amino-peptidase N/CD13 inhibitors” (Bioorg Med Chem, 2010)
Where a SMILES comes first, the peptide text is derived from it. [ ]: non-standard residue; d: D form. The star is where a group is joined. Arg(NO2) = N=C(NCCC[C@H](N)C(=O)O)N[N+](=O)[O-]; Boc = CC(C)(C)OC(=O)*; Bz = O=C(c1ccccc1)*; NHOH = ON*

Tests used:
[1] = target: 72 kDa type IV collagenase (Homo sapiens, UniProt P08253); test: Inhibition of MMP2 by spectrophotometry
Chain of 72 kDa type IV collagenase (P08253 whole entry): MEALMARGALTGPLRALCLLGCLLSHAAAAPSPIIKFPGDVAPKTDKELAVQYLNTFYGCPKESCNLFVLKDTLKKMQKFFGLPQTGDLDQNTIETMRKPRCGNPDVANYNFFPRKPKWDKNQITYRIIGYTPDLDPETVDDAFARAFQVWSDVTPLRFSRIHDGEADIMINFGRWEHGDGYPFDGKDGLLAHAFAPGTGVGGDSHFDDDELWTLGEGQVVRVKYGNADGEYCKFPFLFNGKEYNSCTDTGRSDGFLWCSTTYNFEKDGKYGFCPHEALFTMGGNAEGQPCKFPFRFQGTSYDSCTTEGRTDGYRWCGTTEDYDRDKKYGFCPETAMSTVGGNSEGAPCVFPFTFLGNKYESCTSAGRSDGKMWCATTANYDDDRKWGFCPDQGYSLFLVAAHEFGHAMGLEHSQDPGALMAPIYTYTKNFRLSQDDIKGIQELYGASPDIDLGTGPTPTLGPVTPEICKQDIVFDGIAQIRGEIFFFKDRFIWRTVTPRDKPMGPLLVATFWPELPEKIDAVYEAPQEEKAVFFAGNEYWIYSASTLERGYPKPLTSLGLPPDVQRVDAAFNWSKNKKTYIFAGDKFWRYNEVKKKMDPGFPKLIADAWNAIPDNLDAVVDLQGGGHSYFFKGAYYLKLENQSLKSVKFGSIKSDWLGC
Method in brief: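 Gelatinase A (MMP-2) with an in-house synthesized substrate and inhibitor, all in 50 mmol/L sodium borate pH 8.5, incubated 30 min at 37 °C. 0.03% TNBS then added and incubated a further 20 min. Absorbance read at 450 nm.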

Aminopeptidase N = target: T1, Aminopeptidase N (Sus scrofa, UniProt P15145); test: Inhibition of APN from pig kidney microsomes by spectrophotometry; assay type: tissue-based
T1 sequence (P15145 whole entry): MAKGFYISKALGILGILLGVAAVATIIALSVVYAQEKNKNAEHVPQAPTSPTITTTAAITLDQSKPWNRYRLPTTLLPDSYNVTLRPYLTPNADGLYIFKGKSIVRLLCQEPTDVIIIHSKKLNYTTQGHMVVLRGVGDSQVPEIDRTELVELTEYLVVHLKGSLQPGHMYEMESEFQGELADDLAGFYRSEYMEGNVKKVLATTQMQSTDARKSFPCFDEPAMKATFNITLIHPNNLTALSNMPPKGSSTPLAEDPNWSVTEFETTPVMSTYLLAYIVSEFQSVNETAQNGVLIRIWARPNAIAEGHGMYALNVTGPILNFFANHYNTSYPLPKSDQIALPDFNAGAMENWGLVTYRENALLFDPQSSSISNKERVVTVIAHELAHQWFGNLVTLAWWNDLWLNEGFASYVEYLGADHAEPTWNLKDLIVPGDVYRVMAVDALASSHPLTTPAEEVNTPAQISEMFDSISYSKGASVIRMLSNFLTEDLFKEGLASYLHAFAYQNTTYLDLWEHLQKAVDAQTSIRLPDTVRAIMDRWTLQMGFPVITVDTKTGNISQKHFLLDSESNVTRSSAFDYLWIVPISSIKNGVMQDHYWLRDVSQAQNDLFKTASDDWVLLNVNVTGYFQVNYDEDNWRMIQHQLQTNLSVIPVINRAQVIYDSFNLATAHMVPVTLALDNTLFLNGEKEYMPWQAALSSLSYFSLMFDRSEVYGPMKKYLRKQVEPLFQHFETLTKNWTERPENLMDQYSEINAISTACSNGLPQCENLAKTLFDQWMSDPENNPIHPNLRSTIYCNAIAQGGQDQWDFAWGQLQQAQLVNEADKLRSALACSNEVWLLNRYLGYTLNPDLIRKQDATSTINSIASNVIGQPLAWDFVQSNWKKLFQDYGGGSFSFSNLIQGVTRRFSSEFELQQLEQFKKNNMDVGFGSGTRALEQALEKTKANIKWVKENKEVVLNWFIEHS

Row | Compound | IC50 [1] [µM] | IC50 (Aminopeptidase N) [µM]
1 | CC(C)C[C@H](NC(=O)OC(C)(C)C)C(=O)N[C@@H](CCCNC(N)=N[N+](=O)[O-])C(=O)NO | 5680 | 334
2 | CC(C)C[C@H](N)C(=O)N[C@@H](CCCNC(=N)N[N+](=O)[O-])C(=O)NO | 5310 | –
3 | CSCCC[C@H](N)C(=O)N[C@@H](CCCNC(=N)N[N+](=O)[O-])C(=O)NO | 4200 | –
4 | CC(C)C[C@H](NC(=O)c1ccc(Cl)cc1Cl)C(=O)N[C@@H](CCCNC(N)=N[N+](=O)[O-])C(=O)NO | 1540 | 7.2
5 | N=C(NCCC[C@H](NC(=O)[C@H](Cc1ccccc1)NC(=O)c1ccc(Cl)cc1Cl)C(=O)NO)N[N+](=O)[O-] | 8140 | 4.3
6 | COc1ccc(C(=O)N[C@@H](C)C(=O)N[C@@H](CCCNC(N)=N[N+](=O)[O-])C(=O)NO)cc1 | 8970 | 16.3
7 | C[C@H](NC(=O)c1ccc(Cl)cc1Cl)C(=O)N[C@@H](CCCNC(N)=N[N+](=O)[O-])C(=O)NO | 1760 | 31.4
8 | CC(C)[C@H](NC(=O)c1ccccc1I)C(=O)N[C@@H](CCCNC(N)=N[N+](=O)[O-])C(=O)NO | 1780 | 6.7
9 | CC(C)C[C@H](NC(=O)c1ccccc1Cl)C(=O)N[C@@H](CCCNC(N)=N[N+](=O)[O-])C(=O)NO | 630 | 4.8
10 | CC(C)C[C@H](NC(=O)OC(C)(C)C)C(=O)N[C@@H](C)C(=O)N[C@@H](CCCNC(N)=N[N+](=O)[O-])C(=O)NO (Boc-Leu-Ala-[Arg(NO2)]-{NHOH}) | 2900 | 39.5
11 | CC(C)C[C@H](NC(=O)OC(C)(C)C)C(=O)NCC(=O)N[C@@H](CCCNC(N)=N[N+](=O)[O-])C(=O)NO (Boc-Leu-Gly-[Arg(NO2)]-{NHOH}) | 2980 | 25.2
12 | CSCC[C@H](NC(=O)OC(C)(C)C)C(=O)N[C@@H](CCCNC(=N)N[N+](=O)[O-])C(=O)NO (Boc-Met-[Arg(NO2)]-{NHOH}) | 1940 | 132
13 | CC(C)C[C@H](NC(=O)[C@H](Cc1ccccc1)NC(=O)OC(C)(C)C)C(=O)N[C@@H](CCCNC(=N)N[N+](=O)[O-])C(=O)NO (Boc-Phe-Leu-[Arg(NO2)]-{NHOH}) | 407 | 8.4
14 | CC(C)[C@H](NC(=O)[C@H](Cc1ccccc1)NC(=O)OC(C)(C)C)C(=O)N[C@@H](CCCNC(=N)N[N+](=O)[O-])C(=O)NO (Boc-Phe-Val-[Arg(NO2)]-{NHOH}) | 447 | 33.1
15 | CC(C)(C)OC(=O)N1CCC[C@H]1C(=O)N[C@@H](Cc1ccccc1)C(=O)N[C@@H](CCCNC(=N)N[N+](=O)[O-])C(=O)NO (Boc-Pro-Phe-[Arg(NO2)]-{NHOH}) | 7900 | 1340
16 | CC(C)(C)OC(=O)N1CCC[C@H]1C(=O)N1CCC[C@H]1C(=O)N[C@@H](CCCNC(=N)N[N+](=O)[O-])C(=O)NO (Boc-Pro-Pro-[Arg(NO2)]-{NHOH}) | 8360 | 42.1
17 | CC(C)(C)OC(=O)N1CCC[C@H]1C(=O)N[C@@H](Cc1ccc(O)cc1)C(=O)N[C@@H](CCCNC(=N)N[N+](=O)[O-])C(=O)NO (Boc-Pro-Tyr-[Arg(NO2)]-{NHOH}) | 4520 | 436
18 | CC(C)[C@H](NC(=O)OC(C)(C)C)C(=O)N[C@@H](CCCNC(N)=N[N+](=O)[O-])C(=O)NO (Boc-Val-[Arg(NO2)]-{NHOH}) | 3460 | 201
19 | N=C(NCCC[C@H](NC(=O)[C@H](Cc1ccccc1)NC(=O)c1ccccc1)C(=O)NO)N[N+](=O)[O-] (Bz-Phe-[Arg(NO2)]-{NHOH}) | 1650 | 4.2
20 | CC(C)C[C@H](N)C(=O)N[C@@H](C)C(=O)N[C@@H](CCCNC(N)=N[N+](=O)[O-])C(=O)NO (H-Leu-Ala-[Arg(NO2)]-{NHOH}) | 1710 | –
21 | CC(C)C[C@H](N)C(=O)NCC(=O)N[C@@H](CCCNC(N)=N[N+](=O)[O-])C(=O)NO (H-Leu-Gly-[Arg(NO2)]-{NHOH}) | 3630 | –
22 | CC(C)C[C@H](NC(=O)[C@@H](N)Cc1ccccc1)C(=O)N[C@@H](CCCNC(=N)N[N+](=O)[O-])C(=O)NO (H-Phe-Leu-[Arg(NO2)]-{NHOH}) | 514 | –
23 | CC(C)[C@H](NC(=O)[C@@H](N)Cc1ccccc1)C(=O)N[C@@H](CCCNC(N)=N[N+](=O)[O-])C(=O)NO (H-Phe-Val-[Arg(NO2)]-{NHOH}) | 3160 | 98.6
24 | NC(=N[N+](=O)[O-])NCCC[C@H](NC(=O)[C@H](Cc1ccccc1)NC(=O)[C@@H]1CCCN1)C(=O)NO (H-Pro-Phe-[Arg(NO2)]-{NHOH}) | 8050 | 364
25 | N=C(NCCC[C@H](NC(=O)[C@@H]1CCCN1C(=O)[C@@H]1CCCN1)C(=O)NO)N[N+](=O)[O-] (H-Pro-Pro-[Arg(NO2)]-{NHOH}) | 8610 | 65.2
26 | N=C(NCCC[C@H](NC(=O)[C@H](Cc1ccc(O)cc1)NC(=O)[C@@H]1CCCN1)C(=O)NO)N[N+](=O)[O-] (H-Pro-Tyr-[Arg(NO2)]-{NHOH}) | 7590 | 248
27 | CC(C)[C@H](N)C(=O)N[C@@H](CCCNC(N)=N[N+](=O)[O-])C(=O)NO (H-Val-[Arg(NO2)]-{NHOH}) | 428 | –
28 | CC(C)C[C@H](NC(=O)[C@@H](O)[C@H](N)Cc1ccccc1)C(=O)O [UBENIMEX] | 253 | –
